Experimental data gathered from unrelated publications.
Target: 5-hydroxytryptamine receptor 2B (HTR2B, Homo sapiens, UniProt P41595)

N#Cc1cc(Cn2c(N3CCCC3)nc3ccccc32)ccc1F gave an inhibition of 30.4% (ligand displacement; 10 µM).
The inhibition of O=C(c1ccc(Cl)cc1)N(Cc1ccccc1)C1CCCCC1 is reported as 19.9% (ligand displacement, radioligand; 10 µM).
CCCNc1nc2ccccc2n1Cc1ccc(Cl)cc1 has an inhibition of 96.3% (ligand displacement; 10 µM).
The inhibition of O=C(O)c1cc(-c2ccc(C3CCNCC3)cc2)c2ccc(-c3ccc(C(F)(F)F)cc3)cc2c1 is reported as 7.95% (ligand displacement; 10 µM).
For CCN(CC)c1ccc(C2Nc3ccc(C(=O)c4ccccc4)cc3NC3=C2C(=O)CC(C)(C)C3)cc1 (centres unmarked), the inhibition was 50% (ligand displacement, radioligand; 10 µM).
For O=C(c1ccc(F)cc1)N(Cc1ccccc1)C1CCCCC1, the inhibition was 20% (cell-free assay, radioligand; 10 µM).
Ic1cccc2cnccc12 has an inhibition of 79% (ligand displacement, radioligand; 10 µM).
The inhibition of C#CCOCCOCCOc1ccc2c3c1C1CCCC1N3CCNC2 (racemic) is reported as about 70% (ligand displacement, radioligand; 10 µM).
The inhibition of O=C(Nc1ccc(S(=O)(=O)N2CCC(Cl)CC2)cc1)c1ccc([N+](=O)[O-])o1 is reported as 8% (ligand displacement, radioligand; 10 µM).
The inhibition of O=C1N=C(N2CCCCN2)S/C1=C\c1ccc(F)cc1O is reported as under 10% (ligand displacement, radioligand; 10 µM).
The inhibition of CCN(Cc1ccccc1C(F)(F)F)C(=O)C1CCN(S(=O)(=O)c2ccc3[nH]ncc3c2)CC1 is reported as 32% (ligand displacement, radioligand; 10 µM).
Clc1cccc(OC[C@@H]2CN(CCN3CCc4ccccc43)CCO2)c1 has an Emax of 71.2% (calcium signal, agonist, fluorescence).
For Cc1ncc(-c2cc(Cl)ccc2F)cc1-n1c(=O)n(CC(N)=O)c2ccccc21, the inhibition was 72% (ligand displacement; 10 µM).
For Nc1ccc(-c2ccncc2)cc1NC(=O)N1CCCC1, the inhibition was 14% (ligand displacement, radioligand; 10 µM).
